The source of these data is ChEMBL document CHEMBL1138738, “Synthesis, in vitro pharmacology, structure-activity relationships, and pharmacokinetics of 3-alkoxy-2-amino-6-fluorobicyclo[3.1.0]hexane-2,6-dicarboxylic acid derivatives as potent and selective group II metabotropic glutamate receptor antagonists” (J Med Chem, 2004).

What is called Ki is a measure of affinity in units of concentration, obtained from inhibition or displacement. The low end stands for a stronger hold on the target, the high end for a looser hold on the target. One may read the Tmax as the time at which the peak concentration occurs. What is called EC50 is the concentration that produces a half-maximal response. Lower therefore signals an effect from little substance. The Cmax is the highest concentration seen after dosing. One may read the half-life as how long it takes for the measured level to halve. A low value points to fast loss. In general, IC50 refers to the point on the concentration scale where inhibition reaches its midpoint. A low value points to greater potency.

SMILES strings stand for the structures.

Data set [1] concerns the target T1, Metabotropic glutamate receptor 2 (Rattus norvegicus, UniProt P31421). In words: Binding affinity towards metabotropic glutamate receptor 2 of rat expressed in CHO cells was determined by using [3H]MGS-0008. The format is cell-based.
Data set [2] in a line: Maximum time required to achieve peak plasma concentration in rat brain upon oral dose of 10 mg/kg. The arrangement: dose 10 mg/kg, route oral. The format is ADME, organism-based. A digest of the protocol:
(§1)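 Rats given a single peroral dose of 10 mg/kg. Plasma and cerebrum were sampled at 1, 3, 6 and 24 h. Concentrations were measured by LC/ESI-MS/MS using an internal standard. Detection limits were 1 ng/mL in plasma and 1.5 ng/g in brain. Tmax, Cmax, terminal half-life (lambda z) and predicted AUCinf were derived from the mean time-course levels.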

A short description of data set [3]: Maximum time required to achieve peak plasma concentration upon oral dose of 10 mg/kg to rats. The data set is classed as ADME, organism-based. Details: dose 10 mg/kg, route oral. The following applies: rat. Summed up:
(§2)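 Fasted rats were dosed orally at 3, 10 or 30 mg/kg. Plasma concentration-time profiles were measured by LC/ESI-MS/MS. Cmax, Tmax, elimination half-life and AUCinf were derived per dose group and reported as mean ± deviation.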

Data set [4] addresses T1, Metabotropic glutamate receptor 2. Description: Effective concentration for agonistic activity towards metabotropic glutamate receptor 2 of rat expressed in CHO cells. The format is functional, cell-based.
The nature of data set [5]: Concentration of compound in plasma of rat after 3h of oral dose 10 mg/kg. The data set is classed as ADME, organism-based. The arrangement: dose 10 mg/kg, route oral. A digest of the protocol:
as §1

Data set [6] in a line: Peak plasma concentration in rats upon oral dose of 3 mg/kg. The following applies: rat. The data set is classed as ADME, organism-based. The arrangement: dose 3 mg/kg, route oral. A digest of the protocol: as §2
Data set [7] is described as follows: Half-life in rat upon oral dose of 3 mg/kg. The format is ADME, organism-based. Details: dose 3 mg/kg, route oral. The settings on record: in vivo. A digest of the protocol:
as §2

The nature of data set [8]: Peak plasma concentration in rats upon oral dose of 10 mg/kg. The format is ADME, organism-based. The arrangement: dose 10 mg/kg, route oral. The settings on record: rat. A digest of the protocol:
as §2

Data set [9] can be described thus: Concentration of compound in plasma of rat after 6 hr of oral dose 10 mg/kg. The data set is classed as ADME, organism-based. The arrangement: dose 10 mg/kg, route oral. Summed up:
as §1

A short description of data set [10]: Maximum time required to achieve peak plasma concentration upon oral dose of 30 mg/kg to rats. The data set is classed as ADME, organism-based. The arrangement: dose 30 mg/kg, route oral. The following applies: rat. Summed up: as §2
Data set [11] in a line: Half-life in rat upon oral dose of 30 mg/kg. Details: dose 30 mg/kg, route oral. The format is ADME, organism-based. The settings on record: in vivo. Summed up:
as §2

A short description of data set [12]: Half-life in rat upon oral dose of 10 mg/kg. The format is ADME, organism-based. The arrangement: dose 10 mg/kg, route oral. The following applies: in vivo. Summed up: as §2
The nature of data set [13]: Concentration of compound in brain of rat after 3h of oral dose 10 mg/kg. The data set is classed as ADME, organism-based. Details: dose 10 mg/kg, route oral. Summed up:
as §1

A short description of data set [14]: Peak plasma concentration in rats upon oral dose of 30 mg/kg. Details: dose 30 mg/kg, route oral. The following applies: rat. The data set is classed as ADME, organism-based. A digest of the protocol: as §2
Data set [15] is described as follows: Maximum time required to achieve peak plasma concentration in rat plasma upon oral dose of 10 mg/kg. The data set is classed as ADME, organism-based. The arrangement: dose 10 mg/kg, route oral. Summed up:
as §1

Data set [16] can be described thus: Concentration of compound in brain of rat after 6 hr of oral dose 10 mg/kg. The data set is classed as ADME, organism-based. Details: dose 10 mg/kg, route oral. A digest of the protocol: as §1
Data set [17] is described as follows: Peak plasma concentration in rat plasma upon oral dose of 10 mg/kg. The format is ADME, organism-based. Details: dose 10 mg/kg, route oral. A digest of the protocol: as §1
Data set [18] can be described thus: Concentration of compound in brain of rat after 1 hr of oral dose 10 mg/kg. The data set is classed as ADME, organism-based. The arrangement: dose 10 mg/kg, route oral. Summed up: as §1
Data set [19] concerns the target Metabotropic glutamate receptor 3 (Rattus norvegicus, UniProt P31422). Description: Binding affinity towards metabotropic glutamate receptor 3 of rat expressed in CHO cells was determined by using [3H]MGS-0008. The data set is classed as cell-based.
A short description of data set [20]: Half-life in rat plasma upon oral dose of 10 mg/kg. The data set is classed as ADME, organism-based. The arrangement: dose 10 mg/kg, route oral. A digest of the protocol:
as §1

Data set [21] is described as follows: Concentration of compound in plasma of rat after 1 hr of oral dose 10 mg/kg. The arrangement: dose 10 mg/kg, route oral. The data set is classed as ADME, organism-based. Summed up: as §1
Data set [22] is described as follows: Maximum time required to achieve peak plasma concentration upon oral dose of 3 mg/kg to rats. Details: dose 3 mg/kg, route oral. The following applies: rat. The data set is classed as ADME, organism-based. Summed up: as §2
The nature of data set [23]: Peak plasma concentration in rat brain upon oral dose of 10 mg/kg. The format is ADME, organism-based. Details: dose 10 mg/kg, route oral. A digest of the protocol:
as §1

The target in data set [24] is T1, Metabotropic glutamate receptor 2. Description: Concentration required to inhibit metabotropic glutamate receptor 2 activity of rat expressed in CHO cells. The data set is classed as cell-based.
Data set [25] is described as follows: Half-life in rat brain upon oral dose of 10 mg/kg. The format is ADME, organism-based. Details: dose 10 mg/kg, route oral. Summed up:
as §1

The nature of data set [26]: Concentration of compound in plasma of rat after 24 hr of oral dose 10 mg/kg. The format is ADME, organism-based. Details: dose 10 mg/kg, route oral. A digest of the protocol: as §1
A short description of data set [27]: Concentration of compound in brain of rat after 24 hr of oral dose 10 mg/kg. The format is ADME, organism-based. Details: dose 10 mg/kg, route oral. A digest of the protocol:
as §1

Sequence of Metabotropic glutamate receptor 3 (P31422 whole entry): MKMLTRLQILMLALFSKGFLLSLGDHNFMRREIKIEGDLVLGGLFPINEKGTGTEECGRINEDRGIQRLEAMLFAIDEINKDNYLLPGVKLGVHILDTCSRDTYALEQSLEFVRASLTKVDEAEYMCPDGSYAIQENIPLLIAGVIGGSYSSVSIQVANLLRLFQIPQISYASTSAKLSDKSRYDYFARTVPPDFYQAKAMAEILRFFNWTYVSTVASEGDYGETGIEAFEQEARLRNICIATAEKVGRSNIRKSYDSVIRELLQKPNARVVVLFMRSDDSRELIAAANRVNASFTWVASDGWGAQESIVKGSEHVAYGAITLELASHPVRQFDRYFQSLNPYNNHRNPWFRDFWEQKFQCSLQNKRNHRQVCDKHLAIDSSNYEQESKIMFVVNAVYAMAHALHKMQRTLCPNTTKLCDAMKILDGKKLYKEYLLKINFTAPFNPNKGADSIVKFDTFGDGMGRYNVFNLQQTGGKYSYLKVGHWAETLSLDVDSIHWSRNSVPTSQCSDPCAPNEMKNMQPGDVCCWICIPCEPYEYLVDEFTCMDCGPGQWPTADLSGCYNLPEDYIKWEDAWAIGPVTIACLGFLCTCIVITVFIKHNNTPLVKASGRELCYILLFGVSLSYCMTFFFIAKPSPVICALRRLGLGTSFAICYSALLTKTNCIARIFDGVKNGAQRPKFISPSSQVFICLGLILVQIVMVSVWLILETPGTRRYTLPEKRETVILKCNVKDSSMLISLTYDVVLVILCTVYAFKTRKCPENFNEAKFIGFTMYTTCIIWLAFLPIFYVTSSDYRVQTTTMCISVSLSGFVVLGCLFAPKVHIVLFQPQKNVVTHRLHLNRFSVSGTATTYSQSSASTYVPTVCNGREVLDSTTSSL
T1 sequence (P31421 whole entry): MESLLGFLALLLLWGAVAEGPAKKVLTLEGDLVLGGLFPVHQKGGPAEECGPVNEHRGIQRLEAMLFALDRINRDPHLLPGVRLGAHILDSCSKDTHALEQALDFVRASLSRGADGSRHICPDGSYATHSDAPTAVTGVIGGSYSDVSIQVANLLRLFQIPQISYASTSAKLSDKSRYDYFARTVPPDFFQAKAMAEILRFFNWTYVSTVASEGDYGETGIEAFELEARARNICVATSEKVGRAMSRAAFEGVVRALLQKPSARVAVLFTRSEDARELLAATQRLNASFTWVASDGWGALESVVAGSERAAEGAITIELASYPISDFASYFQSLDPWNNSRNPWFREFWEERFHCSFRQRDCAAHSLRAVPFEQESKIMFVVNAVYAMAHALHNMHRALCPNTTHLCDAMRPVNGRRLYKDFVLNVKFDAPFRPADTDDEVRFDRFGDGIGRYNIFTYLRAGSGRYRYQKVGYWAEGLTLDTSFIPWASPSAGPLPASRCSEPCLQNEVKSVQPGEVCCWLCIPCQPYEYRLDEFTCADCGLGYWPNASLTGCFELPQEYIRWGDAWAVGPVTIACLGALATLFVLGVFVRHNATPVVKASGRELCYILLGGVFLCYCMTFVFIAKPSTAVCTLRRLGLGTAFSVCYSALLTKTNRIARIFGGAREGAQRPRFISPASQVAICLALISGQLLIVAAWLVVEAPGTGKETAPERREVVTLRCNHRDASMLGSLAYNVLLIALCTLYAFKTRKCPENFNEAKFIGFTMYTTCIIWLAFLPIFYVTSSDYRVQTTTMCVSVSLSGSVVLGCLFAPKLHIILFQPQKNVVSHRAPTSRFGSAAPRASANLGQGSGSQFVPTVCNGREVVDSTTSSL

The compound `N[C@]1(C(=O)O)[C@H]2[C@@H](C[C@H]1OCc1cccc(Br)c1)[C@]2(F)C(=O)O` showed a Ki in data set [1] of 4.71 nM.

In data set [1], `COc1cccc(CO[C@@H]2C[C@@H]3[C@H]([C@]2(N)C(=O)O)[C@@]3(F)C(=O)O)c1` yielded a Ki of 5.92 nM.

Take `N[C@]1(C(=O)O)[C@H]2[C@@H](C[C@H]1OCc1ccc(Cl)cc1)[C@]2(F)C(=O)O`: the time to peak (Tmax) in [2] turned out to be 3 h; in data set [3], 2.3 h; in [10] it was 2.7 h; in [15] it was 3 h; in data set [22], 1.3 h. In data set [4], this compound registered an EC50 of over 100000 nM. Besides, the concentration at 3 h amounted to 225 ng/mL in data set [5] and 3.66 ng/mL in data set [13]. Moreover, the Cmax in [6] came to 76.6 ng/mL; in data set [8], 272 ng/mL; in [14] it was 651 ng/mL; in data set [17], 225 ng/mL; in data set [23], 3.66 ng/mL. In addition, the half-life in data set [7] is 1.67 h; in data set [11], 3.28 h; in data set [12], 3.75 h; in [20] it was 2.5 h. Also, the results for the concentration at 6 h in [9] and in data set [16] were 98.2 ng/mL and 3.39 ng/mL, respectively. In addition, the results for the Ki in [1] and in data set [19] were 3.17 nM and 4.77 nM, respectively. For the same compound, the values for the concentration at 1 h in data set [18] and in data set [21] were 2.51 ng/mL and 176 ng/mL, respectively.

`N[C@]1(C(=O)O)[C@H]2[C@@H](C[C@H]1OCc1c(F)cccc1F)[C@]2(F)C(=O)O` displayed a Ki in data set [1] of 7.02 nM.

Turning to `N[C@]1(C(=O)O)[C@@H](OCc2ccc(Cl)c(Cl)c2)C[C@H]2[C@@H]1[C@]2(F)C(=O)O`, the Ki in [1] was over 10000 nM.

`N[C@]1(C(=O)O)[C@H]2[C@@H](C[C@H]1OCc1ccc(F)c(F)c1)[C@]2(F)C(=O)O`: the time of peak concentration (Tmax) in data set [2] was determined as 3 h; in [3], 1.7 h; in [10], 1.2 h; in data set [15], 1 h; in [22] it was 1.3 h. This compound returned an EC50 in [4] of over 100000 nM. The concentration at 3 h was 179 ng/mL in data set [5] and 3.11 ng/mL in data set [13]. The Cmax in [6] was found to be 82.3 ng/mL; in [8] it was 297 ng/mL; in [14], 635 ng/mL; in [17], 213 ng/mL; in data set [23] it was 3.11 ng/mL. Also, the half-life in [7] was 3.47 h; in data set [11], 3.62 h; in data set [12], 1.78 h; in data set [25], 19.5 h; in data set [20], 2.8 h. The results for the concentration at 6 h in [9] and in data set [16] were 41.1 ng/mL and 2.4 ng/mL, respectively. Also, the half-inhibitory concentration (IC50) in data set [24] amounted to 40.8 nM. Besides, the Ki stood at 2.27 nM in data set [1] and 3 nM in data set [19]. Also, the concentration at 1 h in data set [18] was 3.06 ng/mL; in data set [21] it was 213 ng/mL. The concentration at 24 h in data set [26] is 0.8 ng/mL; in data set [27] it was 1.39 ng/mL.

Compound `N[C@]1(C(=O)O)[C@H]2[C@@H](C[C@H]1OC(c1ccc(Cl)cc1)c1ccc(Cl)cc1)[C@]2(F)C(=O)O` had a Ki in data set [1] of 3.75 nM.

Turning to `CO[C@@H]1C[C@@H]2[C@H]([C@]1(N)C(=O)O)[C@@]2(F)C(=O)O`, the Ki in [1] was found to be 39.2 nM; in data set [19], 88.1 nM.

In data set [1], `N[C@]1(C(=O)O)[C@H]2[C@@H](C[C@H]1OCc1cc(F)ccc1F)[C@]2(F)C(=O)O` returned a Ki of 14.4 nM.

`N[C@]1(C(=O)O)[C@H]2[C@@H](C[C@H]1OCc1cccc(Cl)c1Cl)[C@]2(F)C(=O)O` registered a Ki in data set [1] of 4.35 nM.

For the compound `CC[C@@H](O[C@@H]1C[C@@H]2[C@H]([C@]1(N)C(=O)O)[C@@]2(F)C(=O)O)c1ccc(Cl)c(Cl)c1`, the Ki in data set [1] is 1.61 nM.

Regarding `N[C@]1(C(=O)O)[C@H]2[C@@H](C[C@H]1OCc1cccc(Cl)c1)[C@]2(F)C(=O)O`, the inhibition constant Ki in data set [1] amounted to 3.28 nM.

The compound `CC[C@H](O[C@@H]1C[C@@H]2[C@H]([C@]1(N)C(=O)O)[C@@]2(F)C(=O)O)c1ccc(Cl)c(Cl)c1` returned a Ki in [1] of 3.12 nM.

In data set [1], `N[C@]1(C(=O)O)[C@H]2[C@@H](C[C@H]1OCc1c(Cl)cccc1Cl)[C@]2(F)C(=O)O` registered a Ki of 4.3 nM.
